pIC50: −log10 of the molar value. Entries after “also recorded” stand apart in the source; their conditions may differ.
How the values were obtained:
I-A^b = molecular target: T1, I-A^b (Mus musculus, UniProt P14434+P14483); test: MHC binding assay, inhibition of radiolabeled peptide binding, I-A^b
T1 sequence (P14434 24-256): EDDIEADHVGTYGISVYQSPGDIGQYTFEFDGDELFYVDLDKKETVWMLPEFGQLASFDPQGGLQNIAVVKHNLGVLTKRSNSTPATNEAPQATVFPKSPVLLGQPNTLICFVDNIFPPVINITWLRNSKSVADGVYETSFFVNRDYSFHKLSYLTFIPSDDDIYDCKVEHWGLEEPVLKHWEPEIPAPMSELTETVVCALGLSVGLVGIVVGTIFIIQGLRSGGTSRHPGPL
T1 sequence (P14483 28-265): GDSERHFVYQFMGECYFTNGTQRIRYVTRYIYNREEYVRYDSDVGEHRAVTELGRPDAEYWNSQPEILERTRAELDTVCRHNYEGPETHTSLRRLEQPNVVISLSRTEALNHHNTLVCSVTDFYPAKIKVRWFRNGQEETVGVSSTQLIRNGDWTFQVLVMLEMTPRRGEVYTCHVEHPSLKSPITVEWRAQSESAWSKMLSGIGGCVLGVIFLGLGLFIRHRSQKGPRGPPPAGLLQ
How it was run: (§1)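 Class II MHC affinity-purified from mouse B cell lymphoma LB27.4. Complexes captured on Y3JP antibody-coated plates; bound cpm counted by microscintillation. Six peptide concentrations over a 100,000-fold range, ≥3 independent experiments. IC50 is the concentration giving 50% probe inhibition; unlabeled probe is the positive control.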

I-A^d = molecular target: T2, I-A^d (Mus musculus, UniProt P01921+P04228); test: MHC binding assay, inhibition of radiolabeled peptide binding, I-A^d
T2 sequence (P04228 24-256): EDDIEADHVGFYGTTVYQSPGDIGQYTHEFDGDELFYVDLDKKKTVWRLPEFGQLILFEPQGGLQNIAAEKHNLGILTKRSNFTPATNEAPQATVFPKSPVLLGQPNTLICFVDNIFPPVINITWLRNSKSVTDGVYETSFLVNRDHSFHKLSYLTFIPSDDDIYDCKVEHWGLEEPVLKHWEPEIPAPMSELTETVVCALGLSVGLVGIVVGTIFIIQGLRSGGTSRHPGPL
T2 sequence (P01921 28-265): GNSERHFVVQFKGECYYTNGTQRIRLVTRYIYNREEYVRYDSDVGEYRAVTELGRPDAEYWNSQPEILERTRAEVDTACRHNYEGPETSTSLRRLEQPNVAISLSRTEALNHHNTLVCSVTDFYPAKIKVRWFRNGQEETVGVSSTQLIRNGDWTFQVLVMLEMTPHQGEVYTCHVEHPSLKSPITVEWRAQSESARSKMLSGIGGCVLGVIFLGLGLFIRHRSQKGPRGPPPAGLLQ
How it was run: as §1

I-E^d = molecular target: T3, I-E^d (Mus musculus, UniProt P01904+P01915); test: MHC binding assay, inhibition of radiolabeled peptide binding, I-E^d
T3 sequence (P01904 26-255): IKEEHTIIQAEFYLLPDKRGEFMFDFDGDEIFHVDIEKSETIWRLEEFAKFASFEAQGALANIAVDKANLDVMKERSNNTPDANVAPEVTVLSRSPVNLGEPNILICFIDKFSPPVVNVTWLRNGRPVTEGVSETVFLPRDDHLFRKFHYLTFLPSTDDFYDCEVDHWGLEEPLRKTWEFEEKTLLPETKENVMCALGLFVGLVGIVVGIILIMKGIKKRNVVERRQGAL
T3 sequence (P01915 27-264 limits assumed): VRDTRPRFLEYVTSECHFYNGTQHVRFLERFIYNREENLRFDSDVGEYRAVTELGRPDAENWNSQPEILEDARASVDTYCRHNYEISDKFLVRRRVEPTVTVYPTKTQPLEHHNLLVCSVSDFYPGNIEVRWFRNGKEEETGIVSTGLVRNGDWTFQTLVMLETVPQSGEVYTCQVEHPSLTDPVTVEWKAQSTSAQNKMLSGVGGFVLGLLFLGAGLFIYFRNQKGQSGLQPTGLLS

splenocytes [1] = type: cell-based, mouse; conditions: for IL-17A or IFNγ responses by ELISpot: 24 hours, 37°C
splenocytes [2] = conditions: mouse, in vivo
S. aureus = system: S. aureus; parameters: species or system S. aureus strain 923, a USA300 isolate; mice; conditions: mouse, in vivo
[3] = system: tetramer^+ CD44^hi CD4^+ T cells; conditions: mouse, in vivo
TFH cells = conditions: mouse, in vivo

Compound	pIC50 (I-A^b)	IFNγ response by ELISpot (splenocytes [1])	IL-17A and IFNγ responses, mice expressing H-2^d compared with H-2^b (splenocytes [1])	IL-17A response by ELISpot (splenocytes [1])	IL-17A or IFNγ responses by ELISpot (splenocytes [1])	also measured
CC[C@H](C)[C@H](NC(=O)[C@H](CCC(=O)O)NC(=O)[C@H](Cc1c[nH]cn1)NC(=O)[C@@H](NC(=O)[C@H](CCCCN)NC(=O)[C@H](Cc1c[nH]c2ccccc12)NC(=O)[C@H](CC(N)=O)NC(=O)[C@@H](NC(=O)[C@H](CCC(=O)O)NC(=O)[C@@H](N)Cc1ccc(O)cc1)C(C)C)[C@@H](C)O)C(=O)N[C@@H](CCCCN)C(=O)N[C@H](C(=O)N[C@@H](CCCCN)C(=O)NCC(=O)N[C@@H](Cc1c[nH]cn1)C(=O)N[C@@H](CC(N)=O)C(=O)O)C(C)C [LkT/C]	4.76					pIC50 (I-A^d): 5.49; pIC50 (I-E^d): 8.66
CC[C@H](C)[C@H](N)C(=O)NCC(=O)NCC(=O)N[C@@H](CC(N)=O)C(=O)NCC(=O)N[C@@H](CO)C(=O)N[C@@H](Cc1ccccc1)C(=O)N[C@@H](CC(N)=O)C(=O)N[C@@H](Cc1ccc(O)cc1)C(=O)N[C@@H](CO)C(=O)N[C@@H](CCCCN)C(=O)N[C@H](C(=O)N[C@H](C(=O)N[C@@H](CO)C(=O)N[C@@H](Cc1ccc(O)cc1)C(=O)N[C@H](C(=O)O)[C@@H](C)O)[C@@H](C)CC)[C@@H](C)O [LukE153–168]	6.23					
CC(C)[C@H](NC(=O)CNC(=O)[C@H](Cc1c[nH]c2ccccc12)NC(=O)[C@@H](N)CCCCN)C(=O)N[C@@H](CCCCN)C(=O)N[C@@H](C)C(=O)N[C@@H](CC(N)=O)C(=O)N[C@@H](CCC(=O)O)C(=O)N[C@@H](Cc1ccccc1)C(=O)N[C@H](C(=O)N[C@H](C(=O)N1CCC[C@H]1C(=O)N[C@@H](CC(=O)O)C(=O)NCC(=O)N[C@@H](CCCCN)C(=O)N[C@@H](CCCCN)C(=O)O)[C@@H](C)O)C(C)C [LukE185–200]	5.39					
LukE: leukotoxin E, His-tagged, purified from E. coli; antigen and vaccine		weaker IFNγ; also recorded: moderate IFNg responses	significantly stronger IL-17A and IFNγ responses	strongest IL-17A responses; also recorded: strong IL-17A responses	minimal IL-17A or IFNγ responses; also recorded: no detectable responses	IL-17A and IFNγ responses, vaccination compared with SSTI (splenocytes [2]): stronger IL-17A and IFNγ responses; LukE-specific IL-17A response after vaccination (splenocytes [2]): no differences in LukE-specific IL-17A responses; reduction of lesion size compared with control mice (S. aureus): approximately 40%; protection against dermonecrosis (lesion size) after vaccination (S. aureus; sc): moderately strong protection against dermonecrosis; also recorded: weaker protection; LukE-specific tetramer^+ CD44^hi CD4^+ T cells after vaccination [3]: high frequencies; also recorded: strong LukE-specific T cell responses; LukE-specific TFH cells after vaccination (TFH cells): expanded a population of LukE-specific TFH cells; also recorded: expansion of LukE-specific TFH cells
LukS-PV: leukocidin S-PV, purified from E. coli, GST removed; sae-regulated antigen		weaker IFNγ; also recorded: moderate IFNg responses	significantly stronger IL-17A and IFNγ responses	strongest IL-17A responses; also recorded: strong IL-17A responses	minimal IL-17A or IFNγ responses; also recorded: no detectable responses	
